Data: ChEMBL document CHEMBL4049423, “Discovery of Novel 1,4-Diacylpiperazines as Selective and Cell-Active eIF4A3 Inhibitors” (J Med Chem, 2017)
Calls of active or inactive are those of the source. The calls are words filed in the database; no cut-off is given here.

Legend:
[1] = target: T1, Eukaryotic initiation factor 4A-III (Homo sapiens, UniProt P38919); assay: Inhibition of MLN51-induced full-length human recombinant His6-tagged eIF4A3 RNA dependent ATPase activity expressed in Escherichia coli BL21(DE3) using single stranded poly(U) RNA as substrate after 30 mins by ADP-Glo luminescence assay
T1 sequence (P38919 whole entry): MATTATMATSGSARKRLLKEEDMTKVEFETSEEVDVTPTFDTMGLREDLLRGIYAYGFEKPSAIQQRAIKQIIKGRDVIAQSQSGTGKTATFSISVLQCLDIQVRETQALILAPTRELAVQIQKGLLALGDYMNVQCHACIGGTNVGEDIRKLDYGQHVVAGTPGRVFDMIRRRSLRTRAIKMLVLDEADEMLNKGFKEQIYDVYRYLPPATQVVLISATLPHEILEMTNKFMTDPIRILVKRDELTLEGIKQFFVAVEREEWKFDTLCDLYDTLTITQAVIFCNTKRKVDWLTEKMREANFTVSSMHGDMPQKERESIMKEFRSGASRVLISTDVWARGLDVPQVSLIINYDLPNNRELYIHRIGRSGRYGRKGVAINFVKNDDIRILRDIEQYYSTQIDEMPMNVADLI
In short: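 ADP-Glo luminescence read-out with 150 nM eIF4A3 plus an equimolar amount of MLN51. Substrates were 35 μM ATP and 1.5 μg/mL poly(U), both at Km. Buffer: 20 mM Tris-HCl pH 7.5, 2.5 mM MgCl2, 100 mM KCl, 1 mM DTT, 0.01% Tween20. Enzyme was added last to start the reaction, then incubated 30 min at room temperature. No-enzyme wells were taken as 100% inhibition and the complete reaction as 0%.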

[2] = target: T1, Eukaryotic initiation factor 4A-III; assay: Inhibition of eIF4A3 (unknown origin) expressed in HEK293T cells assessed as NMD suppression at 3 uM after 6 hrs by luciferase reporter gene assay relative to control; assay type: cell-based
In short: (§1)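 HEK293T cells were co-transfected (Lipofectamine LTX) with the pGL4.12 SV40-Luc2CP-BGG NMD reporter and a pRL-TK renilla control. After 24 h of transfection, cells were treated with compound for 6 h. Firefly/renilla luciferase ratio was measured by dual-luciferase assay and normalized to DMSO-treated cells, n = 2.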

[3] = target: T1, Eukaryotic initiation factor 4A-III; assay: Inhibition of eIF4A3 (unknown origin) expressed in HEK293T cells assessed as NMD suppression at 10 uM after 6 hrs by luciferase reporter gene assay relative to control; assay type: cell-based; in short: as §1
[4] = target: T1, Eukaryotic initiation factor 4A-III; assay: Binding affinity to full-length human recombinant His6-tagged eIF4A3 expressed in Escherichia coli BL21(DE3) by surface plasmon resonance assay
In short: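 eIF4A3 immobilized on CM7 chip by amine coupling (5000–10 000 RU) in HBS-P+ with 1 mM DTT. Binding run at 25 °C in 20 mM Tris-HCl pH 8.0, 150 mM NaCl, 0.2 mM TCEP, 0.02% P20, 1−2% DMSO. Compound injected at 6−12 concentrations for 60−120 s at 50 μL/min, dissociation followed 120−1200 s. Sensorgrams double-referenced, globally fitted to 1:1 model.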

[5] = target: T1, Eukaryotic initiation factor 4A-III; assay: Binding affinity to full-length human recombinant His6-tagged eIF4A3 expressed in Escherichia coli BL21(DE3) assessed as dissociation half life by surface plasmon resonance assay
In short: (§2)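 eIF4A3 amine-coupled to a CM7 sensor chip (5000–10 000 RU) in HBS-P+ with 1 mM DTT. Binding was run at 25 °C in 20 mM Tris-HCl pH 8.0, 150 mM NaCl, 0.2 mM TCEP, 0.02% P20 and 1–2% DMSO. Compound series of 6–12 concentrations were injected for 60–120 s at 50 μL/min, with dissociation followed for 120–1200 s. Sensorgrams were double-referenced and globally fitted to a 1:1 model.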

[6] = target: T1, Eukaryotic initiation factor 4A-III; assay: Binding affinity to full-length human recombinant His6-tagged eIF4A3 expressed in Escherichia coli BL21(DE3) assessed as association rate constant by surface plasmon resonance assay; in short: as §2
[7] = target: T1, Eukaryotic initiation factor 4A-III; assay: Binding affinity to full-length human recombinant His6-tagged eIF4A3 expressed in Escherichia coli BL21(DE3) assessed as dissociation rate constant by surface plasmon resonance assay; in short: as §2

Compound	IC50 [1] [nM]	other results
Cc1c(C(=O)N2CCN(C(=O)c3ccc(Cl)cc3)C(c3ccc(Cl)cc3)C2)cnn1-c1ccccc1 (configuration not stated)	1600	–
COc1ccc2c(C(=O)N3CCN(C(=O)c4ccc(Br)cc4)C(c4ccc(Cl)cc4)C3)cnn2c1 (configuration not stated)	920	NMD suppression activity (qualitative) [2]: Active; fold change (FC) [3]: 1.7
O=C(c1cnc(-c2ccccc2)o1)N1CCN(C(=O)c2ccc(Cl)cc2)C(c2ccc(Cl)cc2)C1 (configuration not stated)	2200	–
O=C(c1cnc(-c2ccccc2)o1)N1CCN(C(=O)c2ccccc2Cl)C(c2ccc(Cl)cc2)C1 (configuration not stated)	> 100000	–
C[C@H]1C[C@@]2(O[C@H]3C[C@H]4[C@@H]5CC[C@H]6C[C@H](O)CC[C@]6(C)[C@H]5[C@@H](O)C[C@]4(C)[C@H]3[C@@]2(C)O)OC1(C)C	–	Activity [4]: Dose-dependent effect
O=C(c1cnn2cc(Br)ccc12)N1CCN(C(=O)c2ccc(Br)cc2)[C@@H](c2ccc(Cl)cc2)C1	200	T1/2 [5]: 7.3 min; Kd [4]: 57 nM; K [6]: 2.8 ×10⁴ /M/s; K [7]: 1.6 ×10⁻³ /s
Cc1c(C(=O)N2CCN(C(=O)c3ccc(Br)cc3)[C@H](c3ccc(Cl)cc3)C2)cnn1-c1cccc(C#N)c1	> 100000	fold change (FC) [2]: 1.1; fold change (FC) [3]: 1.34
O=C(c1cnn2cc(Br)ccc12)N1CCN(C(=O)c2ccc(Cl)cc2)C(c2ccc(Cl)cc2)C1 (configuration not stated)	720	–
O=C(c1cnc(-c2ccccc2)o1)N1CCN(C(=O)c2ccc(Cl)cc2)C(c2cccc(Cl)c2)C1 (configuration not stated)	> 100000	–
N#Cc1ccc(-c2ncc(C(=O)N3CCN(C(=O)c4ccc(Cl)cc4)C(c4ccc(Cl)cc4)C3)o2)cc1 (configuration not stated)	8400	–
O=C(c1cnn(-c2ccccc2)c1)N1CCN(C(=O)c2ccc(Cl)cc2)C(c2ccc(Cl)cc2)C1 (configuration not stated)	2400	–
O=C(c1cnc(-c2ccccc2)o1)N1CCN(Cc2ccc(Cl)cc2)C(c2ccc(Cl)cc2)C1 (configuration not stated)	> 100000	–
O=C(c1cnc(-c2ccccc2)o1)N1CCCN(C(=O)c2ccc(Cl)cc2)C(c2ccc(Cl)cc2)C1 (configuration not stated)	> 100000	–
O=C(c1ccc(Cl)cc1)N1CCN(Cc2cnc(-c3ccccc3)o2)CC1c1ccc(Cl)cc1 (configuration not stated)	> 100000	–
O=C(c1n[nH]c2ccccc12)N1CCN(C(=O)c2ccc(Cl)cc2)C(c2ccc(Cl)cc2)C1 (configuration not stated)	62000	–
O=C(c1coc(-c2ccccc2)n1)N1CCN(C(=O)c2ccc(Cl)cc2)C(c2ccc(Cl)cc2)C1 (configuration not stated)	69000	–
N#Cc1ccnc(-c2ncc(C(=O)N3CCN(C(=O)c4ccc(Br)cc4)C(c4ccc(Cl)cc4)C3)o2)c1 (configuration not stated)	390	NMD suppression activity (qualitative) [2]: Active; fold change (FC) [3]: 1.8
Cc1c(C(=O)N2CCN(C(=O)c3ccc(Br)cc3)C(c3ccc(Cl)cc3)C2)cnn1-c1cccc(C#N)c1 (configuration not stated)	580	NMD suppression activity (qualitative) [2]: Active; fold change (FC) [3]: 2.3
N#Cc1cccc(-c2ncc(C(=O)N3CCN(C(=O)c4ccc(Br)cc4)C(c4ccc(Cl)cc4)C3)o2)c1 (configuration not stated)	360	NMD suppression activity (qualitative) [2]: Active; fold change (FC) [3]: 1.8

Compound	IC50 [1] [nM]	other results
O=C(c1ncc(-c2ccccc2)o1)N1CCN(C(=O)c2ccc(Cl)cc2)C(c2ccc(Cl)cc2)C1 (configuration not stated)	> 100000	–
O=C(c1cnc(-c2ccccc2)o1)N1CCN(C(=O)c2ccc(Cl)cc2)C(c2ccccc2Cl)C1 (configuration not stated)	> 100000	–
O=C(c1cnn2c(Br)cccc12)N1CCN(C(=O)c2ccc(Cl)cc2)C(c2ccc(Cl)cc2)C1 (configuration not stated)	1900	–
O=C(c1cnc(-c2ccccc2)o1)N1CCN(C(=O)c2ccc(Cl)cc2)C(C2CCCCC2)C1 (configuration not stated)	> 100000	–
N#Cc1cccc(-c2ncc(C(=O)N3CCN(C(=O)c4ccc(Cl)cc4)C(c4ccc(Cl)cc4)C3)o2)c1 (configuration not stated)	600	–
O=C1C(c2ccc(Cl)cc2)N(C(=O)c2ccc(Cl)cc2)CCN1Cc1cnc(-c2ccccc2)o1 (configuration not stated)	> 100000	–
O=C(c1cnn2cccc(Br)c12)N1CCN(C(=O)c2ccc(Cl)cc2)C(c2ccc(Cl)cc2)C1 (configuration not stated)	8900	–
O=C(c1cnc(-c2ccccc2)o1)N1CCN(C(=O)c2ccccc2)C(c2ccc(Cl)cc2)C1 (configuration not stated)	11000	–
N#Cc1ccc2c(C(=O)N3CCN(C(=O)c4ccc(Br)cc4)C(c4ccc(Cl)cc4)C3)cnn2c1 (configuration not stated)	9000	–
O=C(c1cnn2cc(Br)ccc12)N1CCN(C(=O)c2ccc(Br)cc2)[C@H](c2ccc(Cl)cc2)C1	60000	T1/2 [5]: 0.477 min; Kd [4]: 16000 nM; K [6]: 1.5 ×10³ /M/s; K [7]: 2.4 ×10⁻² /s
O=C(c1cnc(-c2ccccc2)o1)N1CCN(C(=O)c2ccc(Br)cc2)C(c2ccc(Cl)cc2)C1 (configuration not stated)	660	–
O=C(c1cnn2cc(Br)ccc12)N1CCN(C(=O)c2ccc(Br)cc2)C(c2ccc(Cl)cc2)C1 (configuration not stated)	420	NMD suppression activity (qualitative) [2]: Active; fold change (FC) [3]: 1.9
N#Cc1ccccc1-c1ncc(C(=O)N2CCN(C(=O)c3ccc(Cl)cc3)C(c3ccc(Cl)cc3)C2)o1 (configuration not stated)	2100	–
O=C(c1cnc(-c2ccccc2)o1)N1CCN(C(=O)c2cccc(Cl)c2)C(c2ccc(Cl)cc2)C1 (configuration not stated)	> 100000	–
O=C(c1cnn2ccc(Br)cc12)N1CCN(C(=O)c2ccc(Cl)cc2)C(c2ccc(Cl)cc2)C1 (configuration not stated)	830	–
O=C(c1ccn(-c2ccccc2)n1)N1CCN(C(=O)c2ccc(Cl)cc2)C(c2ccc(Cl)cc2)C1 (configuration not stated)	> 100000	–
O=C(c1c[nH]c2ccccc12)N1CCN(C(=O)c2ccc(Cl)cc2)C(c2ccc(Cl)cc2)C1 (configuration not stated)	2300	–
O=C(c1cnn2ccccc12)N1CCN(C(=O)c2ccc(Cl)cc2)C(c2ccc(Cl)cc2)C1 (configuration not stated)	1100	–
